Series [1] concerns Huh-7. The series is described as follows: Antiproliferative activity against human Huh-7 cells assessed as growth inhibition at 100 ug/mL incubated for 48 hrs by SRB assay relative to control. The series is classed as functional. To be noted: read-out: GI. Summed up:
(§1)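 SRB assay: cells seeded at 3×10^3/well, allowed 24 h to attach, then exposed to 100 µg/mL for 48 h, three wells per concentration, DMSO 1% v/v vehicle control. Cells fixed with 20% trichloroacetic acid and stained with 0.4% SRB, then OD read at 570 nm. Survival fraction taken as treated OD/control OD.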
(The SRB assay estimates cell density from bound dye.)

Series [2] deals with HeLa. The series is described as follows: Antiproliferative activity against human HeLa cells assessed as growth inhibition at 100 ug/mL incubated for 48 hrs by SRB assay relative to control. The format is functional. As to conditions: read-out: GI. The method, boiled down: as §1
Series [3] concerns HepG2. The series is described as follows: Antiproliferative activity against human HepG2 cells assessed as growth inhibition at 100 ug/mL incubated for 48 hrs by SRB assay relative to control. The series is classed as functional. As to conditions: read-out: GI. The method, boiled down:
as §1

The subject of series [4] is FaDu. The series is described as follows: Antiproliferative activity against human FaDu cells assessed as growth inhibition at 100 ug/mL incubated for 48 hrs by SRB assay relative to control. The format is functional. As to conditions: read-out: GI. Summed up: as §1
In series [5] the test system is Caco-2. In words: Antiproliferative activity against human Caco-2 cells assessed as growth inhibition at 100 ug/mL incubated for 48 hrs by SRB assay relative to control. The series is classed as functional. As to conditions: read-out: GI. Summed up:
as §1

The test system of series [6] is MCF7. The series is described as follows: Antiproliferative activity against human MCF7 cells assessed as growth inhibition at 100 ug/mL incubated for 48 hrs by SRB assay relative to control. The format is functional. As to conditions: read-out: GI. Summed up: as §1
Series [7] relates to MDA-MB-468. The series is described as follows: Antiproliferative activity against human MDA-MB-468 cells assessed as growth inhibition at 100 ug/mL incubated for 48 hrs by SRB assay relative to control. The format is functional. To be noted: read-out: GI. The method, boiled down: as §1
Series [8] relates to A-375. The series is described as follows: Antiproliferative activity against human A-375 cells assessed as growth inhibition at 100 ug/mL incubated for 48 hrs by SRB assay relative to control. To be noted: read-out: GI. The format is functional. Summed up: as §1
Series [9] concerns MG-63. In words: Antiproliferative activity against human MG-63 cells assessed as growth inhibition at 100 ug/mL incubated for 48 hrs by SRB assay relative to control. The series is classed as functional. To be noted: read-out: GI. The method, boiled down:
as §1

A short description of series [10]: Antiproliferative activity against human HNO 97 cell line assessed as growth inhibition at 100 ug/mL incubated for 48 hrs by SRB assay relative to control. The series is classed as functional. To be noted: read-out: GI. The method, boiled down:
as §1

The subject of series [11] is HCT-116. The series is described as follows: Antiproliferative activity against human HCT-116 cells assessed as growth inhibition at 100 ug/mL incubated for 48 hrs by SRB assay relative to control. The format is functional. To be noted: read-out: GI. Summed up:
as §1

A short description of series [12]: Cytotoxicity against HSF cells assessed as growth inhibition at 100 ug/mL incubated for 48 hrs by SRB assay relative to control. The series is classed as toxicity, cell-based. To be noted: human, at 100 µg/mL, read-out: GI. The method, boiled down:
as §1

Series [13] can be described thus: Cytotoxicity against human oral epithelial cells (OEC) assessed as growth inhibition at 100 ug/mL incubated for 48 hrs by SRB assay relative to control. The format is toxicity, cell-based, Oral epithelial cell. To be noted: at 100 µg/mL, read-out: GI. Summed up: as §1
In series [14] the test system is HCT-116. In words: Cytotoxicity against human HCT-116 cells assessed as inhibition of cell growth incubated for 48 hrs by SRB assay. The format is functional, cell-based. As to conditions: HCT-116, 48 h. Summed up:
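Cells plated at 3×10^3/well and left 24 h to attach. Treated at 12.5, 25, 50 and 62.5 µg/mL for 48 h, three wells per concentration, with DMSO (1% v/v) vehicle control. Fixed with 20% TCA, stained with 0.4% SRB, OD read at 570 nm. Survival fraction = treated OD/control OD. IC50 from sigmoidal dose-response curve fitting.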

The structures appear in SMILES notation.

`Cc1c(C(=O)N/N=C/c2ccccc2)nnn1-c1ccc(Br)cc1`: the inhibition of growth at 100 µg/mL in series [1] came out at 67%; in [2], 79%; in [3] it was 72%; in series [4] it was 83%; in [5], 37%; in series [6] it was 87%. Also, the inhibition of growth at 100 µg/mL was 65% in [7]; 72% in series [8]; 75% in series [9]; 89% in series [10]; 87% in series [11]. Also, the inhibition at 48 h, 100 ug/mL in series [12] came out at 4%; in [13] it was 23%. In addition, in [14], the IC50 was 16.9 µM.
For the compound `COc1ccc(/C=N/NC(=O)c2nnn(-c3ccc(F)cc3)c2C)cc1OC`, the inhibition of growth at 100 µg/mL turned out to be 65% in [1]; 78% in series [2]; 81% in series [3]; 89% in [4]; 49% in series [5]; 87% in series [6]. Also, the inhibition of growth at 100 µg/mL came out at 65% in series [7]; 82% in series [8]; 84% in [9]; 84% in [10]; 81% in series [11]. The inhibition at 48 h, 100 ug/mL in series [12] worked out at 21%; in [13], 33%.
Consider `COc1cccc(/C=N/NC(=O)c2nnn(-c3ccc([N+](=O)[O-])cc3)c2C)c1OC`, for which the inhibition of growth at 100 µg/mL in series [1] was 56%; in series [2], 52%; in [3] it was 56%; in series [4], 56%; in series [5], 32%; in series [6], 63%. Moreover, the inhibition of growth at 100 µg/mL is 56% in series [7]; 75% in [8]; 44% in series [9]; 54% in series [10]; 56% in series [11]. In addition, the values for the inhibition at 48 h, 100 ug/mL in series [12] and in series [13] were 19% and 36%, respectively.
With `COc1cc(/C=N/NC(=O)c2nnn(-c3ccc(Br)cc3)c2C)cc(OC)c1OC`, the inhibition of growth at 100 µg/mL stood at 75% in series [1]; 60% in [2]; 76% in [3]; 73% in [4]; 64% in series [5]; 72% in [6]. The inhibition of growth at 100 µg/mL turned out to be 76% in series [7]; 60% in series [8]; 67% in series [9]; 68% in series [10]; 82% in [11]. The inhibition at 48 h, 100 ug/mL in series [12] was 51%; in series [13], 52%.
With `COc1ccc(/C=N/NC(=O)c2nnn(-c3ccc(Br)cc3)c2C)cc1OC`, the inhibition of growth at 100 µg/mL was 53% in series [1]; 65% in series [2]; 59% in series [3]; 69% in series [4]; 40% in series [5]; 86% in series [6]. Further, the inhibition of growth at 100 µg/mL was 54% in [7]; 77% in series [8]; 42% in series [9]; 86% in series [10]; 63% in series [11]. Further, the inhibition at 48 h, 100 ug/mL in series [12] was found to be 20%; in series [13] it was 28%.
In the case of `COc1cc(/C=N/NC(=O)c2nnn(-c3ccc(Cl)cc3)c2C)cc(OC)c1OC`, the inhibition of growth at 100 µg/mL was 78% in series [1]; 42% in series [2]; 43% in [3]; 69% in series [4]; 53% in series [5]; 50% in series [6]. The inhibition of growth at 100 µg/mL in series [7] came out at 59%; in [8], 63%; in series [9], 38%; in series [10] it was 74%; in [11], 64%. Further, the values for the inhibition at 48 h, 100 ug/mL in series [12] and in series [13] were 34% and 25%, respectively.
On to `COc1cccc(/C=N/NC(=O)c2nnn(-c3ccc(Br)cc3)c2C)c1OC`, for which the inhibition of growth at 100 µg/mL was found to be 70% in series [1]; 68% in series [2]; 69% in series [3]; 79% in series [4]; 47% in [5]; 60% in series [6]. In addition, the inhibition of growth at 100 µg/mL in series [7] was 63%; in series [8], 73%; in series [9], 63%; in series [10] it was 77%; in series [11] it was 69%. Besides, the results for the inhibition at 48 h, 100 ug/mL in series [12] and in series [13] were 35% and 19%, respectively.
Regarding `Cc1c(C(=O)N/N=C/c2ccccc2)nnn1-c1ccc(F)cc1`, the inhibition of growth at 100 µg/mL in [1] was 37%; in [2] it was 52%; in series [3], 54%; in series [4] it was 70%; in series [5], 20%; in [6], 80%. For the same compound, the inhibition of growth at 100 µg/mL in series [7] stood at 44%; in [8] it was 42%; in [9], 68%; in series [10], 74%; in [11] it was 74%. The inhibition at 48 h, 100 ug/mL in series [12] amounted to 14%; in series [13] it was 16%.
On to `COc1cccc(/C=N/NC(=O)c2nnn(-c3ccc(F)cc3)c2C)c1OC`, for which the inhibition of growth at 100 µg/mL in series [1] worked out at 68%; in series [2], 45%; in [3], 49%; in series [4], 70%; in series [5] it was 36%; in [6] it was 78%. Besides, the inhibition of growth at 100 µg/mL in series [7] came out at 52%; in series [8], 71%; in series [9] it was 42%; in series [10] it was 69%; in series [11] it was 64%. Moreover, the inhibition at 48 h, 100 ug/mL was found to be 9% in series [12] and 13% in series [13].
For `COc1cc(/C=N/NC(=O)c2nnn(-c3ccc([N+](=O)[O-])cc3)c2C)cc(OC)c1OC`, the inhibition of growth at 100 µg/mL came out at 74% in series [1]; 29% in [2]; 44% in [3]; 70% in series [4]; 60% in series [5]; 49% in series [6]. Besides, the inhibition of growth at 100 µg/mL amounted to 70% in [7]; 50% in series [8]; 40% in series [9]; 68% in series [10]; 35% in series [11]. Besides, the figures for the inhibition at 48 h, 100 ug/mL in series [12] and in series [13] were 28% and 39%, respectively.

What is called IC50 is the concentration at which inhibition is half-maximal.

The record behind these values is ChEMBL document CHEMBL6182834, “Dual EGFR and telomerase inhibitory potential of new triazole tethered Schiff bases endowed with apoptosis: design, synthesis, and biological assessments” (RSC Med Chem, 2025).
